# High-throughput results: PubChem BioAssay, several laboratories
# NALP3 yeast inh: inhibitors of NALP3 inflammasome in yeast; Yeast reconstituted NLRP3/ASC/caspase-1, beta-gal luminescence, 24 h; inhibition, % at 10 µM; actives 0.39% (n = 330,000); AID 2825;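 active = inhibition of 50% or more; inactive = inhibition below 50%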;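 also: plate controls were induced DMSO wells for no effect and uninduced yeast grown without galactose for full effect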
# Mot1-301 SUMO: blocks SUMOylation pathway, rescuing yeast Mot1-301 growth | S. cerevisiae Mot1-301 growth rescue, ATP luminescence, 38.5C; percent above DMSO median, 100 means doubled | AID 2716 | growth rescue, % at 18.8 µM | actives 1% (n = 320,000);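 active = every valid replicate shows activation above 250% relative to neutral control wells; inactive = the rest, any valid replicate at or below 250%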;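 also: OY570 slx delta 5 strain wells were the positive control but not used for scaling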
# PolyA inhibitor: yeast polyadenylation inhibition; S. cerevisiae SKY197-pL101 polyadenylation reporter, beta-gal luminescence; efflux-impaired pdr1/pdr3 knockout yeast; score 100 = 6 SD above DMSO; activity score, % at 12 µM; actives 0.02% (n = 300,000);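 active = lowest replicate activity score at least 50, where 100 means six control SD above control mean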;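 also: yeast exposed to compound for 9 h at 30 °C; higher score means more reporter readthrough which indicates perturbed polyadenylation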
# IMP-1 inh: inhibitors of Pseudomonas aeruginosa IMP-1 metallo-beta-lactamase; purified IMP-1, nitrocefin hydrolysis, epi-absorbance fluorescence; inhibition, % at 5.6 µM; actives 0.45% (n = 290,000); AID 1556;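 active = inhibition above the mean plus 3 SD of all compounds in the same screening run, cut at about 4.5% in these data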;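 also: 0% = IMP-1 with DMSO and 100% = DMSO wells lacking enzyme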
#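 System – purified recombinant IMP-1 beta-lactamase · Input – IMP-1 dispensed at 0.2 nM · Timing – 15 min preincubation plus 25 min reaction at 25 °C · Signal – Epi-absorbance fluorescence, 480 nm excitation, 530 nm emission · Measure – percent IMP-1 inhibition derived from blank-referenced optical density · Controls – Enzyme-plus-DMSO low control, enzyme-free DMSO high control · Replication – singlicate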
# VIM-2 inhibitor: inhibitors of Pseudomonas aeruginosa VIM-2 metallo-beta-lactamase; inhibition, % at 5.6 µM; actives 0.89% (n = 290,000); purified VIM-2, nitrocefin hydrolysis, epi-absorbance fluorescence;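 active = inhibition above the mean of all tested compounds plus 3 SD, cutoff set per screening run, cut at about 7.5% in these data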;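 also: red hydrolysis product quenches plate fluorescence so inhibitors raise well fluorescence; 0% = enzyme with DMSO and 100% = DMSO without enzyme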
# NALP1 inh: inhibitors of NALP1 inflammasome in yeast | S. cerevisiae NALP1/ASC/caspase-1 growth, X-gal OD620, 72 h | inhibition, % at 10 µM | actives 0.61% (n = 280,000); in the data active = inhibition mostly above about 24%, no sharp cut-off; inactive = mostly below about 32%
# Active calls of the source: *; ? = inconclusive; nt = no result shown. Most compounds without a hit are left out; they make up all but 2.9% or so of the library.
SMILES,NALP3 yeast inh,Mot1-301 SUMO,PolyA inhibitor,IMP-1 inh,VIM-2 inhibitor,NALP1 inh
C=CCN(c1ccccc1)S(=O)(=O)c1ccc2c(c1)N(C(C)=O)CCO2,6.1,2.5,-10.4,-2.2,-2.3,-2.8
Cc1cccc(/C=C/C(=O)c2ccc(NC3=NCCCS3)cc2)c1,27.8,85.6,nt,-1.4,-0.9,61.9*
C=C(C)C1CC=C(CN2CC(C)OC(C)C2)CC1 (stereo not drawn),-5.3,138.9,-11.5,0.8,-0.1,40.7*
CCN(CC)CCCn1c(=S)[nH]c2cc(Cl)ccc2c1=O,-0.6,-9.1,-6.0,-4.5,-0.5,2.4
CC(=O)/C(N=Nc1ccc(C(=O)O)cc1)=C(\C)O,22.2,-3.9,?,-2.5,-1.5,42.7*
Cc1ccc(-n2c(C)nnc2SC(C)C(=O)N2CCCC2)cc1 (stereo not drawn),-2.3,285.2*,1.4,-1.8,-2.6,-3.0
Cc1c(Br)c(C(=O)N2CCc3ccccc32)nn1C,11.6,-3.6,2.1,10.2*,-4.8,18.6
Cc1ccc(NC(=O)COC(=O)c2ccc(-n3nc(C)cc3C)cc2)c(F)c1,24.3,13.1,nt,nt,nt,nt
COc1ccc(/C=N/NS(=O)(=O)c2ccc(F)cc2)cc1CN1CCSCC1,1.7,-1.5,?,-2.5,-2.6,30.1*
CCn1c(Cc2ccccc2)nnc1SCC(=O)Nc1ccccc1F,11.6,10.5,-13.3,-0.9,-1.3,33.3*
Cc1ccc(Oc2ccc(C=O)cn2)cc1,-2.8,1.9,17.3,-1.6,-6.3,-4.9
C=CCOc1ccc(C2C(C(=O)c3ccco3)=C(O)C(=O)N2c2nnc(C)s2)cc1 (stereo not drawn),-0.5,-11.7,-2.5,5.2*,3.7,-30.6
CC1Oc2ccccc2C=C1C1/C(=C(/O)c2ccccc2)C(=O)C(=O)N1CCCN(C)C (stereo not drawn),2.4,285.8*,2.4,1.7,-1.5,11.2
CN1C(=S)NC(C)(C)CC1(C)c1ccc(O)cc1O (stereo not drawn),-4.4,-9.4,-0.1,-2.8,8.3*,16.1
CCCCS(=O)(=O)N1CCCC(C(=O)Oc2ccc(Cl)cc2)C1 (stereo not drawn),25.5,-2.6,12.3,6.0*,-3.4,-8.3
CN1CCN(c2nc(-c3cccc([N+](=O)[O-])c3)nc3ccccc23)CC1,30.4,45.3,22.4,1.1,8.6*,39.3*
CCN(CC)CCNC(=O)Cn1ncc2ccccc2c1=O,3.9,776.2*,36.3,-2.6,-0.5,-7.4
N#Cc1ccccc1OCCN1C(=O)c2ccccc2C1=O,13.7,-7.1,-6.3,-4.4,-0.7,-11.1
CCn1cc(S(=O)(=O)c2ccc(Cl)cc2)c(=O)c2cc(OC)ccc21,8.5,38.0,2.5,-4.6,-1.7,13.1
COCCC(=O)N1CCC(Oc2ccc(C(=O)N3C[C@@H]4CCC[C@H]3C4)cc2)CC1,-3.3,-21.2,?,5.1*,0.1,4.4
CCN1CCN(CCCNC(=O)c2ccc3c(c2)NC(=O)/C(=C\c2cccc(C)c2)S3)CC1,8.9,-8.3,-10.3,-2.8,4.1,-16.5
O=C1c2cccc3c(O)ccc(c23)C(=O)N1Cc1ccccc1,-9.8,-1.3,11.0,4.3,11.0*,-8.0
Cc1ccccc1N1C(=O)CC(c2c[nH]c3ccccc23)C1=O (stereo not drawn),10.0,-21.8,-3.2,-1.6,-3.0,23.1*
COc1cc(OC)c(NC(=O)CNC(=O)Cn2ccc3ccccc3c2=O)cc1Cl,15.1,80.1,?,-1.0,-1.1,-68.3
CC(=O)C[C@@H](O)CC(=O)[C@@H]1OC(=O)CCCCCc2ccccc21,7.3,nt,nt,nt,nt,nt
SMILES,NALP3 yeast inh,Mot1-301 SUMO,PolyA inhibitor,IMP-1 inh,VIM-2 inhibitor,NALP1 inh
COC(=O)C1CC23C=CCN4CCC5(c6ccccc6NC15C2C)C43 (stereo not drawn),8.4,2.3,-8.8,-3.0,-3.3,37.1*
CCOP(=O)(OCC)/C(=C/N1CCCCC1)NC(=O)c1ccccc1,15.5,-7.8,-7.2,-5.0,-0.8,34.0*
Cc1c(C)c2c(OCC(=O)NCc3cccnc3)cc3c(c2oc1=O)CCC(C)(C)O3,10.8,90.3,-12.3,-4.4,8.8*,23.8
O=C(Nc1cccc(Br)c1)c1cc(S(=O)(=O)N2CCOCC2)cs1,10.9,12.7,-3.2,-0.2,-4.1,22.3
c1ccc(N2CCN(c3cnc4ccccc4n3)CC2)cc1,35.7,94.4,-5.9,-1.0,0.5,39.3*
O=S(=O)(c1ccccc1)N1CCN(Cc2cccc(Br)c2)CC1,16.8,-4.9,11.4,nt,nt,nt
COc1ccc2[nH]cc(CCNC(=O)c3ccccc3Cl)c2c1,12.8,-22.0,-11.6,-0.7,1.3,4.1
CCN(CC)C(=O)C1CCCN(c2ccc([N+](=O)[O-])cc2)C1 (stereo not drawn),23.1,-16.6,-10.9,-2.5,-4.4,34.8*
COc1ccc(NC(=O)CN(c2ccccc2F)S(=O)(=O)c2ccc(C)cc2)c(OC)c1,9.2,12.9,16.5,-3.9,-3.6,-16.5
COc1cccc(NC(=O)Cn2nc(Cc3cccnc3)c3ccccc3c2=O)c1,7.2,-9.1,8.2,0.9,0.1,13.2
Cc1ccc(C(C(=O)NC2CCCCC2)N2CCCC2)cc1 (stereo not drawn),11.1,-20.4,-5.3,-1.3,-2.5,24.0
COc1cc(S(=O)(=O)NC(Cc2c[nH]c3ccccc23)C(=O)O)ccc1NC(C)=O (stereo not drawn),13.3,-3.7,-1.7,5.9*,-0.8,13.0
Cc1c(NC(=S)N/N=C\c2ccccc2O)c(=O)n(-c2ccccc2)n1C,6.1,-8.3,-13.8,-4.3,7.8*,27.6
O=C(CCCCCCC(=O)NCc1ccccc1)NCc1ccccc1,1.3,5.9,-5.3,-3.8,0.3,0.1
CCN1/C(=C/c2ccc3cccc(C)c3[n+]2CC)Sc2ccccc21,6.3,-6.5,-1.0,-2.0,-0.4,33.7*
CN1/C(=C\C(=O)COC(=O)Cn2nnc(-c3ccccc3)n2)C(C)(C)c2ccccc21,23.0,267.8*,5.2,-0.1,-1.1,12.5
O=C(O)c1cc(N/N=C/c2cccc3ccccc23)ccc1Cl,0.6,-6.3,-8.4,-1.4,0.3,-7.1
Brc1cccc(CNCC2CCCO2)c1 (stereo not drawn),11.8,1.5,-0.4,-1.4,-0.4,14.0
Cn1cc(SCC(=O)N2CCCc3ccccc32)c2ccccc21,15.9,259.1,-11.6,6.9*,-0.1,33.1
CS(=O)(=O)c1ccc(Cl)c(C(=O)Nc2ccc3nc(N4CCOCC4)sc3c2)c1,10.8,-4.1,nt,nt,nt,nt
COc1cc2nc(NCC3CCCO3)n3nc(-c4cccnc4)nc3c2cc1OC (stereo not drawn),3.6,4.1,-7.0,-1.2,-0.4,37.2*
O=C(Nc1ccc2c(c1)OCO2)c1ccc2c(c1)OCO2,19.7,-11.6,-2.5,-0.9,-3.7,33.9
COCCNC(=O)Nc1ccc2c(c1)N(C)C(=O)CS2,-0.6,-17.9,8.4,-1.5,-0.8,14.0
